Test results published in article PMC3777810 (Journal of medicinal chemistry, 2013).
Entries after “also recorded” stand apart in the source; their conditions may differ. Where a name gives a salt, the structure may show the parent alone.

Columns and labels:
[1] = test system: MA-10 mouse tumor Leydig cells; experiment: Steroidogenesis assay: progesterone production by RIA; format: cell-based; details: for progesterone production: all tested concentrations (0–100 μM); for progesterone production / stimulation of progesterone production: 2 h incubation, RIA; for time of first maximum steroid production: 50 μM, 0–120 min, biphasic time response; for stimulation of progesterone production: 100 μM
How it was run: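 Cells were plated at 2.5 × 10^4 per well, left to adhere 18 h, washed with PBS, then given serum-free medium with 0–100 μM test compound from DMSO stocks (final DMSO <0.02%; controls matched). Incubation was 2 h, or 0–120 min at 50 μM (n=2). Medium progesterone was measured by RIA with anti-progesterone antisera and normalized to well protein (Bradford, BSA standard).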

[2] = test system: MA-10 mouse tumor Leydig cells; experiment: Cellular toxicity by MTT assay; format: cell-based; details: 100 μM, 2 h
How it was run: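 MA-10 mouse Leydig tumor cells were grown in DMEM/F-12 Ham with 5% fetal bovine serum and 2.5% heat-inactivated horse serum. They were exposed to test compound for 2 h, at 100 μM or over 0.1–100 μM, and toxicity was read by MTT. Single-concentration data are mean ± S.E.M. (n=3), compared by one-way ANOVA with Newman-Keuls post-test. Dose curves were fitted by nonlinear regression.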

C57BL/6 mice = experiment: SmartCube behavioral assay; format: in vivo, mouse; details: for SmartCube signature after chronic administration: 50 mg/kg i.p. once a day for 13 days; for SmartCube signature after a single dose: 50 mg/kg i.p., day 1, 15 min after dose
How it was run: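 Mice received test compound at 50 mg/kg i.p. once daily for 13 days, dosed 15 min before a session presenting multiple challenges, with at least 12 mice per group. Behavioral features were analyzed by computer algorithms and data mining. They were compared with a database of signatures from reference antipsychotics, anxiolytics and antidepressants.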

mouse model of mania = details: amphetamine and chlordiazepoxide induced; cited from earlier work
human GSK-3β = human GSK-3β (Homo sapiens, UniProt P49841); experiment: GSK-3β inhibition, phosphorylation of primed substrate; format: biochemical
human GSK-3β, sequence (P49841 whole entry): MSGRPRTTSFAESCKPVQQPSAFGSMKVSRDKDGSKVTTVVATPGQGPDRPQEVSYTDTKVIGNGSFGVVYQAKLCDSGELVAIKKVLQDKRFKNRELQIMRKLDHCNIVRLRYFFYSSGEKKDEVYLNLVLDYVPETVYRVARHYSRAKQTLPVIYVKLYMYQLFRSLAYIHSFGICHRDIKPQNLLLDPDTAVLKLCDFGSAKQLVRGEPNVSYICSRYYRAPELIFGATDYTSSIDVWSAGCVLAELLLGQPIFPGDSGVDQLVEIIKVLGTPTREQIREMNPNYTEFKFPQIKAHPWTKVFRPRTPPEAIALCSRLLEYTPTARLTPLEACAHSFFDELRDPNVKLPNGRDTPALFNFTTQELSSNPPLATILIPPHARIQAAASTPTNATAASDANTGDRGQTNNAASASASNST

Compound	progesterone production [1]	cellular toxicity (MTT) [2]	stimulation of progesterone production [1]	also measured
O=C1NC(=O)C(c2cn3c4c(cc(F)cc24)CNCC3)=C1c1coc2ccccc12 [Compound 25, 3-(Benzofuran-3-yl)-4-(9-fluoro-1,2,3,4-tetrahydro-[1,4]diazepino[6,7,1-hi]indol-7-yl)-1H-pyrrole-2,5-dione trifluoroacetate]	< 30 ng progesterone/mg protein	–	–	–
Cn1cc(C2=C(c3coc4ccccc34)C(=O)NC2=O)c2cc(Br)ccc21 [Compound 1, 3-(benzofuran-3-yl)-4-(5-bromo-1-methyl-1H-indol-3-yl)-1H-pyrrole-2,5-dione]	–	either low or no apparent toxicity	bioactive in stimulating progesterone production	time of first maximum steroid production [1]: ≤ 15 min; SmartCube signature after chronic administration (C57BL/6 mice): predicting anxiolytic-like activity; SmartCube signature after a single dose (C57BL/6 mice): Neither compound demonstrated any classified behavioral activity; effect on hyperactivity (mouse model of mania): attenuates hyperactivity
COCCn1cc(C2=C(c3coc4ccccc34)C(=O)NC2=O)c2cc(Br)cnc21 [Compound 14, 3-(Benzofuran-3-yl)-4-(5-bromo-1-(2-methoxyethyl)-1H-pyrrolo[2,3-b]pyridin-3-yl)-1Hpyrrole-2,5-dione]	–	either low or no apparent toxicity	bioactive in stimulating progesterone production	–
Cn1cc(C2=C(c3cnc4ccccn34)C(=O)NC2=O)c2cc3c(cc21)OCO3 [Compound 19, 3-(Imidazo[1,2-a]pyridin-3-yl)-4-(5-methyl-5H-[1,3]dioxolo[4,5-f]indol-7-yl)-1H-pyrrole-2,5-dione trifluoroacetate]	–	–	–	IC50 (human GSK-3β): 5 nM
COCCn1cc(C2=C(c3coc4ccccc34)C(=O)NC2=O)c2ccccc21 [Compound 9, 3-(Benzofuran-3-yl)-4-(1-(2-methoxyethyl)-1H-indol-3-yl)-1H-pyrrole-2,5-dione]	–	either low or no apparent toxicity	bioactive in stimulating progesterone production	time of first maximum steroid production [1]: ≤ 15 min; SmartCube signature after chronic administration (C57BL/6 mice): predicting anxiolytic-like activity; SmartCube signature after a single dose (C57BL/6 mice): Neither compound demonstrated any classified behavioral activity
Cn1cc(C2=C(c3cnc4ccccn34)C(=O)NC2=O)c2cc(Br)ccc21 [Compound 20, 3-(5-Bromo-1-methyl-1H-indol-3-yl)-4-(imidazo[1,2-a]pyridin-3-yl)-1H-pyrrole-2,5-dione trifluoroacetate]	< 30 ng progesterone/mg protein	–	–	–
COc1cc2c(C3=C(c4coc5ccccc45)C(=O)NC3=O)cn(C)c2cn1 [Compound 17, 3-(Benzofuran-3-yl)-4-(5-methoxy-1-methyl-1H-pyrrolo[2,3-c]pyridin-3-yl)-1H-pyrrole-2,5-dione]	< 30 ng progesterone/mg protein	–	–	–
O=C1NC(=O)C(c2cn3c4c(cc(F)cc24)CN(C(=O)N2CCC(N4CCCCC4)CC2)CC3)=C1c1coc2ccccc12 [Compound 30, 3-(2-([1,4’-Bipiperidine]-1’-carbonyl)-9-fluoro-1,2,3,4-tetrahydro-[1,4]diazepino[6,7,1-hi]indol-7-yl)-4-(benzofuran-3-yl)-1H-pyrrole-2,5-dione trifluoroacetate]	–	significantly more cytotoxic	–	–
Cn1cc(C2=C(c3coc4ccccc34)C(=O)NC2=O)c2cc(Br)cnc21 [Compound 13, 3-(Benzofuran-3-yl)-4-(5-bromo-1-methyl-1H-pyrrolo[2,3-b]pyridin-3-yl)-1H-pyrrole-2,5-dione]	–	either low or no apparent toxicity	bioactive in stimulating progesterone production	IC50 (human GSK-3β): 5 nM
COCCc1cccc2c(C3=C(c4coc5ccccc45)C(=O)NC3=O)cn(CCOC)c12 [Compound 23, 3-(Benzofuran-3-yl)-4-(1,7-bis(2-methoxyethyl)-1H-indol-3-yl)-1H-pyrrole-2,5-dione]	< 30 ng progesterone/mg protein	low, but observable signs of cytotoxicity	–	–
COCCc1cccc2c(C3=C(c4coc5ccccc45)C(=O)NC3=O)cn(C)c12 [Compound 21, 3-(Benzofuran-3-yl)-4-(7-(2-methoxyethyl)-1-methyl-1H-indol-3-yl)-1H-pyrrole-2,5-dione]	–	either low or no apparent toxicity	bioactive in stimulating progesterone production	–
COCCn1cc(C2=C(c3coc4ccccc34)C(=O)NC2=O)c2cc(F)c(F)cc21 [Compound 12, 3-(Benzofuran-3-yl)-4-(5,6-difluoro-1-(2-methoxyethyl)-1H-indol-3-yl)-1H-pyrrole-2,5-dione]	–	significantly more cytotoxic; also recorded: toxic to the MA-10 cells	bioactive in stimulating progesterone production	–
O=C1NC(=O)C(c2cn3c4c(cc(F)cc24)CN(C(=O)N2CCOCC2)CC3)=C1c1coc2ccccc12 [Compound 31, 3-(Benzofuran-3-yl)-4-(9-fluoro-2-(morpholine-4-carbonyl)-1,2,3,4-tetrahydro-[1,4]diazepino[6,7,1-hi]indol-7-yl)-1H-pyrrole-2,5-dione]	–	significantly more cytotoxic	–	–
O=C1NC(=O)C(c2cn3c4c(cc(Br)cc24)CNCC3)=C1c1coc2ccccc12 [Compound 26, 3-(Benzofuran-3-yl)-4-(9-bromo-1,2,3,4-tetrahydro-[1,4]diazepino[6,7,1-hi]indol-7-yl)-1H-pyrrole-2,5-dione trifluoroacetate]	–	toxic to the MA-10 cells	bioactive in stimulating progesterone production	–
COCCn1cc(C2=C(c3coc4ccccc34)C(=O)NC2=O)c2cccnc21 [Compound 16, 3-(Benzofuran-3-yl)-4-(1-(2-methoxyethyl)-1H-pyrrolo[2,3-b]pyridin-3-yl)-1H-pyrrole-2,5-dione]	< 30 ng progesterone/mg protein	low, but observable signs of cytotoxicity	–	–
